Assay results published in the RNAGym collection of RNA variant scans (doi:10.1038/s41586-018-0170-7).

B1: tRNA (parent)
chain: GUUCCGUUGGCGUAAUGGUAACGCGUCUCCCUCCUAAGGAGAAGACUGCGGGUUCGAGUCCCGUACGGAACG

Variants of: B1
Experiment: yeast fitness, log relative to wild type (ln ratio); higher = fitter; tRNA-Arg(CCU), competitive growth, 37 C, 1 M NaCl
How it was run: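 Genotype fitness is expressed as the natural log of its generations over those of the wild type. Each pool of the tRNA-Arg(CCU) variant library, carried on a HIS3 centromeric plasmid in BY4742 lacking the chromosomal gene, came from one of two independent transformations and grew 4 generations in SC-HIS at 30 °C before ~6.5 generations (~26.5 h) in SC-HIS 1M NaCl at 37 °C. Generation numbers used OD-scaled log2 output/input frequencies from 125 bp paired-end Illumina sequencing, combined across replicates by inverse-variance weighting.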

Variant	yeast fitness (ln)
GUUCCUUUGGCGUAAUGGUAACGCGUCUCCCUCCUAAGGAGACGAUUGCGGGUUCGAGUCCCGUAUGGGAUG	-0.321
AGUCCAUUGGCGUAAUGGUAACGCGUUUCCCUCCUAAGGAGAAGACUGCGGGUUCGAGUCCCGUACGGGUCG	-0.256
AUUCCGUUGGCGUAAUGGUAACGCGUUUCCCUCCUAAGGAGAAGAUUGCGGGUUCGAGUCCCGUAAGGGGCG	-0.248
GUUCCUUUGGCGUAAUGGUAACGCGUUUCCCUCCUAAGGAGAAGAUUGCGGGUUCGAGUCCCGUAAGGGACG	-0.0559
AGUCCAUUGGCGUAAUGGUAACGCGUUUCCCUCCUAAGGAGAAGACUGCGGGUUCGAGUCCCGUAUGGGGUG	-0.402
AUUCCAUUGGCGUAAUGGUAACGCGUCUCCCUCCUAAGGAGAAGAUUGCGGGUUCGAGUCCCGUAAGGGGUG	-0.151
GUUCCGUUGGCGUAAUGGUAACGCGUUUCCCUCCUAAGGAGACGAUUGCGGGUUCGAGUCCCGUAAGGAUUG	-0.301
ACUCCUUUGGCGUAAUGGUAACGCGUUUCCCUCCUAAGGAGACGAUUGCGGGUUCGAGUCCCGUACGGAACG	-0.0772
GGUCCAUUGGCGUAAUGGUAACGCGUUUCCCUCCUAAGGAGAAGAUUGCGGGUUCGAGUCCCGUACGGGAUG	-0.174
GCUCCUUUGGCGUAAUGGUAACGCGUUUCCCUCCUAAGGAGAAGAUUGCGGGUUCGAGUCCCGUACGGAACG	-0.0552
GUUCCUUUGGCGUAAUGGUAACGCGUCUCCCUCCUAAGGAGAAGACUGCGGGUUCGAGUCCCGUAAGGGUUG	-0.408
GUUCCUUUGGCGUAAUGGUAACGCGUCUCCCUCCUAAGGAGACGACUGCGGGUUCGAGUCCCGUAAGGAUCG	-0.307
ACUCCUUUGGCGUAAUGGUAACGCGUCUCCCUCCUAAGGAGAAGACUGCGGGUUCGAGUCCCGUACGGAGUG	-0.0526
GGUCCGUUGGCGUAAUGGUAACGCGUCUCCCUCCUAAGGAGACGAUUGCGGGUUCGAGUCCCGUAUGGGUCG	-0.172
GGUCCUUUGGCGUAAUGGUAACGCGUUUCCCUCCUAAGGAGACGACUGCGGGUUCGAGUCCCGUAAGGGAUG	-0.445
GGUCCUUUGGCGUAAUGGUAACGCGUCUCCCUCCUAAGGAGACGACUGCGGGUUCGAGUCCCGUAAGGGGCG	-0.256
GGUCCGUUGGCGUAAUGGUAACGCGUUUCCCUCCUAAGGAGAAGAUUGCGGGUUCGAGUCCCGUAUGGGUCG	-0.392
AUUCCAUUGGCGUAAUGGUAACGCGUUUCCCUCCUAAGGAGACGACUGCGGGUUCGAGUCCCGUAUGGGGCG	-0.383
GUUCCUUUGGCGUAAUGGUAACGCGUUUCCCUCCUAAGGAGACGACUGCGGGUUCGAGUCCCGUAUGGAGCG	-0.407
GUUCCUUUGGCGUAAUGGUAACGCGUCUCCCUCCUAAGGAGACGAUUGCGGGUUCGAGUCCCGUACGGAAUG	-0.193
GGUCCUUUGGCGUAAUGGUAACGCGUUUCCCUCCUAAGGAGAAGACUGCGGGUUCGAGUCCCGUACGGAUUG	-0.227
GUUCCAUUGGCGUAAUGGUAACGCGUUUCCCUCCUAAGGAGACGAUUGCGGGUUCGAGUCCCGUACGGGAUG	-0.344
GUUCCGUUGGCGUAAUGGUAACGCGUCUCCCUCCUAAGGAGAAGACUGCGGGUUCGAGUCCCGUAUGGAGUG	-0.0554
GUUCCUUUGGCGUAAUGGUAACGCGUUUCCCUCCUAAGGAGAAGACUGCGGGUUCGAGUCCCGUACGGAAUG	-0.222
GGUCCGUUGGCGUAAUGGUAACGCGUCUCCCUCCUAAGGAGACGACUGCGGGUUCGAGUCCCGUAAGGGUUG	-0.28

Variant	yeast fitness (ln)
GGUCCGUUGGCGUAAUGGUAACGCGUUUCCCUCCUAAGGAGAAGACUGCGGGUUCGAGUCCCGUAAGGGGUG	-0.247
GCUCCAUUGGCGUAAUGGUAACGCGUUUCCCUCCUAAGGAGACGAUUGCGGGUUCGAGUCCCGUAUGGAGUG	-0.0215
GUUCCGUUGGCGUAAUGGUAACGCGUUUCCCUCCUAAGGAGACGAUUGCGGGUUCGAGUCCCGUAUGGAACG	-0.217
GUUCCGUUGGCGUAAUGGUAACGCGUCUCCCUCCUAAGGAGACGACUGCGGGUUCGAGUCCCGUACGGAUUG	-0.0836
ACUCCGUUGGCGUAAUGGUAACGCGUUUCCCUCCUAAGGAGACGAUUGCGGGUUCGAGUCCCGUAUGGGUCG	-0.218
AGUCCAUUGGCGUAAUGGUAACGCGUUUCCCUCCUAAGGAGACGACUGCGGGUUCGAGUCCCGUAUGGGUUG	-0.489
AUUCCGUUGGCGUAAUGGUAACGCGUCUCCCUCCUAAGGAGAAGAUUGCGGGUUCGAGUCCCGUACGGGACG	-0.238
ACUCCGUUGGCGUAAUGGUAACGCGUUUCCCUCCUAAGGAGAAGACUGCGGGUUCGAGUCCCGUAUGGAACG	-0.191
GUUCCGUUGGCGUAAUGGUAACGCGUUUCCCUCCUAAGGAGAAGACUGCGGGUUCGAGUCCCGUAAGGGUCG	-0.15
GUUCCGUUGGCGUAAUGGUAACGCGUCUCCCUCCUAAGGAGAAGAUUGCGGGUUCGAGUCCCGUAUGGGUCG	-0.0707
GGUCCGUUGGCGUAAUGGUAACGCGUUUCCCUCCUAAGGAGACGACUGCGGGUUCGAGUCCCGUAUGGAGCG	-0.257
AUUCCGUUGGCGUAAUGGUAACGCGUUUCCCUCCUAAGGAGACGACUGCGGGUUCGAGUCCCGUAAGGAUUG	-0.423
GUUCCAUUGGCGUAAUGGUAACGCGUUUCCCUCCUAAGGAGAAGACUGCGGGUUCGAGUCCCGUAAGGGUCG	-0.243
AGUCCGUUGGCGUAAUGGUAACGCGUUUCCCUCCUAAGGAGACGACUGCGGGUUCGAGUCCCGUAUGGGUUG	-0.332
GCUCCGUUGGCGUAAUGGUAACGCGUUUCCCUCCUAAGGAGACGACUGCGGGUUCGAGUCCCGUACGGGACG	-0.0976
GUUCCGUUGGCGUAAUGGUAACGCGUCUCCCUCCUAAGGAGACGACUGCGGGUUCGAGUCCCGUAUGGAGUG	-0.156
GCUCCAUUGGCGUAAUGGUAACGCGUUUCCCUCCUAAGGAGAAGAUUGCGGGUUCGAGUCCCGUACGGGUUG	-0.295
GGUCCGUUGGCGUAAUGGUAACGCGUCUCCCUCCUAAGGAGAAGAUUGCGGGUUCGAGUCCCGUAUGGAGCG	-0.11
AUUCCUUUGGCGUAAUGGUAACGCGUUUCCCUCCUAAGGAGACGAUUGCGGGUUCGAGUCCCGUAAGGAAUG	-0.138
GGUCCUUUGGCGUAAUGGUAACGCGUCUCCCUCCUAAGGAGAAGAUUGCGGGUUCGAGUCCCGUAAGGAUCG	0.00118
GCUCCUUUGGCGUAAUGGUAACGCGUUUCCCUCCUAAGGAGACGAUUGCGGGUUCGAGUCCCGUAUGGGGCG	-0.256
GCUCCUUUGGCGUAAUGGUAACGCGUUUCCCUCCUAAGGAGACGACUGCGGGUUCGAGUCCCGUAUGGGAUG	-0.522
AGUCCGUUGGCGUAAUGGUAACGCGUCUCCCUCCUAAGGAGAAGACUGCGGGUUCGAGUCCCGUAUGGAACG	-0.159
GCUCCUUUGGCGUAAUGGUAACGCGUUUCCCUCCUAAGGAGACGACUGCGGGUUCGAGUCCCGUAUGGAAUG	-0.338
GCUCCUUUGGCGUAAUGGUAACGCGUCUCCCUCCUAAGGAGAAGAUUGCGGGUUCGAGUCCCGUACGGGAUG	-0.0672

Variant	yeast fitness (ln)
GUUCCGUUGGCGUAAUGGUAACGCGUCUCCCUCCUAAGGAGAAGAUUGCGGGUUCGAGUCCCGUAAGGGGUG	-0.0571
GCUCCAUUGGCGUAAUGGUAACGCGUCUCCCUCCUAAGGAGACGACUGCGGGUUCGAGUCCCGUAUGGAAUG	-0.115
ACUCCAUUGGCGUAAUGGUAACGCGUCUCCCUCCUAAGGAGAAGAUUGCGGGUUCGAGUCCCGUAUGGAACG	-0.16
AUUCCAUUGGCGUAAUGGUAACGCGUCUCCCUCCUAAGGAGACGAUUGCGGGUUCGAGUCCCGUAAGGGGUG	-0.261
GCUCCUUUGGCGUAAUGGUAACGCGUCUCCCUCCUAAGGAGACGAUUGCGGGUUCGAGUCCCGUACGGGAUG	-0.17
ACUCCGUUGGCGUAAUGGUAACGCGUUUCCCUCCUAAGGAGAAGAUUGCGGGUUCGAGUCCCGUACGGAGUG	-0.0196
AGUCCUUUGGCGUAAUGGUAACGCGUCUCCCUCCUAAGGAGAAGAUUGCGGGUUCGAGUCCCGUAUGGGGCG	-0.347
AGUCCAUUGGCGUAAUGGUAACGCGUCUCCCUCCUAAGGAGACGACUGCGGGUUCGAGUCCCGUAAGGAUCG	-0.216
GUUCCGUUGGCGUAAUGGUAACGCGUUUCCCUCCUAAGGAGACGAUUGCGGGUUCGAGUCCCGUACGGGUCG	-0.0621
ACUCCGUUGGCGUAAUGGUAACGCGUCUCCCUCCUAAGGAGAAGACUGCGGGUUCGAGUCCCGUAUGGAAUG	-0.189
AUUCCAUUGGCGUAAUGGUAACGCGUCUCCCUCCUAAGGAGACGACUGCGGGUUCGAGUCCCGUACGGAAUG	-0.257
ACUCCUUUGGCGUAAUGGUAACGCGUUUCCCUCCUAAGGAGACGAUUGCGGGUUCGAGUCCCGUAAGGAGCG	-0.15
GCUCCGUUGGCGUAAUGGUAACGCGUCUCCCUCCUAAGGAGAAGAUUGCGGGUUCGAGUCCCGUACGGAUUG	-0.0871
AGUCCGUUGGCGUAAUGGUAACGCGUCUCCCUCCUAAGGAGACGAUUGCGGGUUCGAGUCCCGUACGGGGUG	-0.226
AUUCCGUUGGCGUAAUGGUAACGCGUCUCCCUCCUAAGGAGAAGAUUGCGGGUUCGAGUCCCGUACGGAGCG	-0.226
AUUCCGUUGGCGUAAUGGUAACGCGUUUCCCUCCUAAGGAGACGAUUGCGGGUUCGAGUCCCGUAUGGGGUG	-0.347
AGUCCGUUGGCGUAAUGGUAACGCGUUUCCCUCCUAAGGAGAAGACUGCGGGUUCGAGUCCCGUACGGAGCG	-0.142
GCUCCAUUGGCGUAAUGGUAACGCGUCUCCCUCCUAAGGAGACGAUUGCGGGUUCGAGUCCCGUAAGGAGCG	-0.123
AGUCCUUUGGCGUAAUGGUAACGCGUUUCCCUCCUAAGGAGAAGACUGCGGGUUCGAGUCCCGUAUGGGAUG	-0.425
GUUCCGUUGGCGUAAUGGUAACGCGUUUCCCUCCUAAGGAGACGACUGCGGGUUCGAGUCCCGUAUGGAGUG	-0.211
AUUCCAUUGGCGUAAUGGUAACGCGUCUCCCUCCUAAGGAGAAGAUUGCGGGUUCGAGUCCCGUAUGGGACG	-0.423
GGUCCGUUGGCGUAAUGGUAACGCGUUUCCCUCCUAAGGAGAAGAUUGCGGGUUCGAGUCCCGUAAGGAAUG	-0.163
GGUCCUUUGGCGUAAUGGUAACGCGUUUCCCUCCUAAGGAGACGACUGCGGGUUCGAGUCCCGUAAGGAUUG	-0.445
AUUCCGUUGGCGUAAUGGUAACGCGUCUCCCUCCUAAGGAGACGACUGCGGGUUCGAGUCCCGUACGGGUUG	-0.366
GUUCCGUUGGCGUAAUGGUAACGCGUUUCCCUCCUAAGGAGAAGACUGCGGGUUCGAGUCCCGUACGGAUUG	-0.149
